# In ChEMBL document CHEMBL1123499, “Synthesis, saludiuretic, and antihypertensive activity of 6,7-disubstituted 1(2H)- and 3,4-dihydro-1(2H)-phthalazinones” (1986):
# How the values were obtained:
# Rattus norvegicus [1] = organism: Rattus norvegicus; assay: Saluretic activity in rats after 5-24 hours, as chloride ion concentration in urine; assay type: functional
# Method in brief: (§1)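 Male Sabra rats (170-200 g), fasted 18 h, dosed orally 50 mg/kg in saline at 25 mL/kg, eight per compound, two per metabolic cage, no food or water. Urine collected 5 and 24 h after dosing and centrifuged. Chloride titrated with Hg(NO3)2/diphenylcarbazone after HNO3 acidification; Na+ and K+ by atomic absorption.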
# Rattus norvegicus [2] = organism: Rattus norvegicus; assay: Compound was tested for antihypertensive activity in rat after 24 hr postdose; assay type: functional
# Method in brief: (§2)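 DOCA/saline hypertensive Sprague-Dawley rats (250-350 g), six per group, given 10 mg/kg doca s.c. daily with saline until systolic BP reached 170 mmHg (usually 3-4 weeks). Oral 25 mg/kg in 5 mL/kg 1% methylcellulose. Systolic BP by tail-cuff before and 1, 4, 24 h after; drop reported as mean ± SD.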
# Rattus norvegicus [3] = assay: Blood pressure was measured in spontaneously hypertensive rat after po administration at 8 hr; assay type: functional
# Method in brief: (§3)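 Male-unspecified SHR (250-350 g; baseline BP at least 170 mmHg by indirect tail-cuff plethysmography), nonanesthetized, five per group. Single oral dose of 75 mg/kg. Indirect BP and heart rate recorded before dosing and 4, 8 and 24 h after. Group means reported, BP ± SEM.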
# Rattus norvegicus [4] = organism: Rattus norvegicus; assay: Saluretic activity in rats after 0-5 hours, as sodium ion concentration in urine; assay type: functional; method in brief: as §1
# Rattus norvegicus [5] = organism: Rattus norvegicus; assay: Saluretic activity in rats after 5-24 hours, as ratio of Na+/K+ ion concentration in urine; assay type: functional; method in brief: as §1
# Rattus norvegicus [6] = organism: Rattus norvegicus; assay: Diuretic activity in rats at time intervals of 5-24 hours; assay type: functional, Urine
# Method in brief: (§4)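 Male Sabra rats (170-200 g), starved 18 h, given 50 mg/kg by stomach tube in saline (25 mL/kg load), eight per compound, saline and furosemide controls run alongside. Held two per metabolic cage at 22 °C without food or water. Urine volume measured at 5 and 24 h collections.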
# Rattus norvegicus [7] = organism: Rattus norvegicus; assay: Diuretic activity in rats at time intervals of 0-5 hours; assay type: functional, Urine; method in brief: as §4
# Rattus norvegicus [8] = organism: Rattus norvegicus; assay: Diuretic activity in rats at time intervals of 0-24 hours; assay type: functional, Urine; method in brief: as §4
# Rattus norvegicus [9] = assay: The heart rate was measured in spontaneously hypertensive rat after po administration at 24 hr; assay type: functional; method in brief: as §3
# Rattus norvegicus [10] = organism: Rattus norvegicus; assay: Saluretic activity in rats after 0-5 hours, as ratio of Na+/K+ ion concentration in urine; assay type: functional; method in brief: as §1
# Rattus norvegicus [11] = organism: Rattus norvegicus; assay: Saluretic activity in rats after 0-24 hours, as ratio of Na+/K+ ion concentration in urine; assay type: functional; method in brief: as §1
# Rattus norvegicus [12] = organism: Rattus norvegicus; assay: Saluretic activity in rats after 5-24 hours, as sodium ion concentration in urine; assay type: functional; method in brief: as §1
# Rattus norvegicus [13] = organism: Rattus norvegicus; assay: Saluretic activity in rats after 0-24 hours, as sodium ion concentration in urine; assay type: functional; method in brief: as §1
# Rattus norvegicus [14] = organism: Rattus norvegicus; assay: Compound was tested for antihypertensive activity in rat after 1 hr postdose; assay type: functional; method in brief: as §2
# Rattus norvegicus [15] = organism: Rattus norvegicus; assay: Saluretic activity in rats after 0-5 hours, as chloride ion concentration in urine; assay type: functional; method in brief: as §1
# Rattus norvegicus [16] = assay: The heart rate was measured in spontaneously hypertensive rat after po administration at 8 hr; assay type: functional; method in brief: as §3
# Rattus norvegicus [17] = organism: Rattus norvegicus; assay: Saluretic activity in rats after 0-24 hours, as potassium ion concentration in urine; assay type: functional; method in brief: as §1
# Rattus norvegicus [18] = assay: Blood pressure was measured in spontaneously hypertensive rat after po administration at 24 hr; assay type: functional; method in brief: as §3
# Rattus norvegicus [19] = organism: Rattus norvegicus; assay: Saluretic activity in rats after 0-5 hours, as potassium ion concentration in urine; assay type: functional; method in brief: as §1
# Rattus norvegicus [20] = assay: Blood pressure was measured in spontaneously hypertensive rat after po administration at 4 hr; assay type: functional; method in brief: as §3
# Rattus norvegicus [21] = organism: Rattus norvegicus; assay: Saluretic activity in rats after 0-24 hours, as chloride ion concentration in urine; assay type: functional; method in brief: as §1
# Rattus norvegicus [22] = organism: Rattus norvegicus; assay: Compound was tested for antihypertensive activity in rat after 4 hr postdose; assay type: functional; method in brief: as §2
# Rattus norvegicus [23] = assay: The heart rate was measured in spontaneous hypertensive rat after po administration at 4 hr; assay type: functional; method in brief: as §3
# Rattus norvegicus [24] = organism: Rattus norvegicus; assay: Saluretic activity in rats after 5-24 hours, as potassium ion concentration in urine; assay type: functional; method in brief: as §1
smiles,measurement,setting,value
NS(=O)(=O)c1cc2c(=O)n(Cc3ccccc3)ncc2cc1Cl,Saluretic activity,Rattus norvegicus [1],5.72 m equiv kg-1
same,Decrease in blood pressure,Rattus norvegicus [2],47 mmHg
same,BP,Rattus norvegicus [3],149 mmHg
same,Delta blood pressure,Rattus norvegicus [3],40.2 mmHg
same,Saluretic activity,Rattus norvegicus [4],6.4 m equiv kg-1
same,Ratio,Rattus norvegicus [5],1.78
same,Diuretic activity,Rattus norvegicus [6],4.9 mL
same,Diuretic activity,Rattus norvegicus [7],5.9 mL
same,Diuretic activity,Rattus norvegicus [8],10.8 mL
same,Heart rate,Rattus norvegicus [9],402 beats min-1
same,Ratio,Rattus norvegicus [10],3.29
same,Ratio,Rattus norvegicus [11],2.32
same,Saluretic activity,Rattus norvegicus [12],5.92 m equiv kg-1
same,Saluretic activity,Rattus norvegicus [13],12.32 m equiv kg-1
same,Decrease in blood pressure,Rattus norvegicus [14],23 mmHg
same,Saluretic activity,Rattus norvegicus [15],7.97 m equiv kg-1
same,Heart rate,Rattus norvegicus [16],411.6 beats min-1
same,Saluretic activity,Rattus norvegicus [17],5.3 m equiv kg-1
same,BP,Rattus norvegicus [18],170.2 mmHg
same,Delta blood pressure,Rattus norvegicus [18],14.6 mmHg
same,Saluretic activity,Rattus norvegicus [19],1.94 m equiv kg-1
same,BP,Rattus norvegicus [20],163.2 mmHg
same,Delta blood pressure,Rattus norvegicus [20],23.4 mmHg
same,Saluretic activity,Rattus norvegicus [21],13.69 m equiv kg-1
same,Decrease in blood pressure,Rattus norvegicus [22],36 mmHg
same,Heart rate,Rattus norvegicus [23],399.6 beats min-1
same,Saluretic activity,Rattus norvegicus [24],3.36 m equiv kg-1
